The source of these data is ChEMBL document CHEMBL1134459 (J Med Chem, 2001).

The nature of series [1]: Toxicity in HUVEC cell lysates. The format is cell-based, Lysate. Particulars: human.
Series [2] has as its target T1, Intercellular adhesion molecule 1 (Homo sapiens, UniProt P05362). Kind of series: In vitro inhibitory potency compared to TNF-alpha induced Intercellular adhesion molecule-1 in human endothelial cells (ELISA assay). Type of series: cell-based, Endothelial cell. In outline: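 Primary HUVECs seeded at 5 × 10^4 cells/mL in EBM/2% FBS with supplements. After 24 h of compound at 37 °C, TNFα was added to 5 ng/mL final for 6 h at 37 °C. Cell-surface ICAM-1 was detected with a mouse monoclonal antibody, then HRP anti-mouse IgG and OPD, with absorbance at 490 nm. Triplicate determinations.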
For orientation: In an ELISA, binding on a coated surface is turned into a signal by an enzyme label.

Series [3] concerns the target T1, Intercellular adhesion molecule 1. The series can be described thus: Inhibition of intercellular adhesion molecule-1 (ICAM1) in human endothelial cells. The format is cell-based, Endothelial cell. In outline: (§1)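 Whole-cell ELISA on primary HUVECs plated at 5 × 10^4 cells/mL in EBM/2% FBS with growth supplements. Compound preincubated 24 h at 37 °C, then inducer added (TNFα at 5 ng/mL final, or IL-1β or PMA in its place) for 6 h at 37 °C. Mouse monoclonal anti-E-selectin, anti-ICAM-1 or anti-VCAM-1 was applied overnight at 4 °C, then HRP anti-mouse IgG. Detection with OPD, A490. Triplicate assays.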

Series [4] has the same target. Kind of series: In vitro inhibitory potency compared to PMA induced Intercellular adhesion molecule-1 in human endothelial cells (ELISA assay). The format is cell-based, Endothelial cell. The method, boiled down:
as §1

The target in series [5] is T2, E-selectin (Homo sapiens) (UniProt P16581).
T2 sequence (whole entry): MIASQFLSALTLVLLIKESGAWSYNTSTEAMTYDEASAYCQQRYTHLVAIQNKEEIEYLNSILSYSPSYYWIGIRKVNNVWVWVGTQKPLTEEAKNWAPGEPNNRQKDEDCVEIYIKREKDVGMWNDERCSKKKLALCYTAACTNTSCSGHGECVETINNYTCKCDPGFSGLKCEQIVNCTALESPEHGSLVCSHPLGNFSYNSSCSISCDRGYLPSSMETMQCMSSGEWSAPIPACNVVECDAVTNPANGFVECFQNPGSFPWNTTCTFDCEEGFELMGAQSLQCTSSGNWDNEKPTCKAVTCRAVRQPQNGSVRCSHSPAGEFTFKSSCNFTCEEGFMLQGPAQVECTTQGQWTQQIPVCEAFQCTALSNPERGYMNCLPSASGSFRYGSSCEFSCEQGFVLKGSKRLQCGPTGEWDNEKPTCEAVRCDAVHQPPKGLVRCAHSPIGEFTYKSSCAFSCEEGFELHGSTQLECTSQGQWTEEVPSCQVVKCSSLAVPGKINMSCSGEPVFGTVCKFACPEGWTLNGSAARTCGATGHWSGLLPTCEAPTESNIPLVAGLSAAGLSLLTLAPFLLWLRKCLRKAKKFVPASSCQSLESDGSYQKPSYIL
Kind of series: In vitro inhibitory potency compared to PMA induced Selectin E expression in human endothelial cells (ELISA assay) at 1 uM. Type of series: cell-based. Particulars: Endothelial cell. In outline:
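HUVEC whole-cell ELISA with PMA substituted for TNFα as inducer. Compound preincubated 24 h at 37 °C, then 6 h induction at 37 °C. E-selectin detected with mouse monoclonal antibody and HRP anti-mouse IgG, OPD development, A490. Value given as percent inhibition at a single concentration of 1 µM.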

Series [6] concerns the target T3, E-selectin (Homo sapiens, UniProt P16581).
T3 sequence (P16581 whole entry): T2 sequence (whole entry)
Kind of series: Inhibition of selectin E in human endothelial cells. The format is cell-based, Endothelial cell. In outline: as §1

Series [7] has as its target T3, E-selectin. The series can be described thus: In vitro inhibitory potency compared to IL1-beta induced Selectin E in human endothelial cells (ELISA assay). Type of series: cell-based, Endothelial cell. In outline: as §1
The target in series [8] is T3, E-selectin. The series can be described thus: In vitro inhibitory potency compared to TNF-alpha induced Selectin E expression in human endothelial cells (ELISA assay). Type of series: cell-based, Endothelial cell. The method, boiled down:
as §1

The subject of series [9] is Mus musculus. The series can be described thus: Efficacy in serum sICAM-1 at 30 mg/kg of oral dosing in an inhaled allergen-induced cell influx in 6 mice. Type of series: functional. The method, boiled down: (§2)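 Mouse inhaled-allergen model. Compounds or vehicle (0.2% methylcellulose) given orally 18 h and 1 h before the first of two allergen inhalations. Lungs lavaged 24-27 h after the first inhalation. Read-outs were lavage cell count (no./µL), neutrophil and eosinophil percentages, and soluble ICAM-1 in serum and BAL 24 h after antigen. Values are mean ± SE.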

Series [10] deals with Mus musculus. Kind of series: Efficacy in serum sICAM-1 at 3 mg/kg of oral dosing in an inhaled allergen-induced cell influx in 7 mice. The format is functional. The method, boiled down:
as §2

In series [11] the test system is Mus musculus. Kind of series: % Efficacy in eosinophils at 0.3 mg/kg of oral dosing in an inhaled allergen-induced cell influx in 7 mice. Type of series: functional, Eosinophil. In outline:
as §2

In series [12] the test system is Mus musculus. The series can be described thus: % Efficacy in eosinophils at 30 mg/kg of oral dosing in an inhaled allergen-induced cell influx in 6 mice. Type of series: functional, Eosinophil. In outline: as §2
Series [13] relates to Mus musculus. The series can be described thus: % Efficacy in eosinophils at 3 mg/kg of oral dosing in an inhaled allergen-induced cell influx in 7 mice. The format is functional, Eosinophil. In outline:
as §2

Series [14] relates to Mus musculus. The series can be described thus: % Efficacy in neutrophils at 0.3 mg/kg of oral dosing in an inhaled allergen-induced cell influx in 7 mice. The format is functional. In outline: as §2
Series [15] concerns Mus musculus. The series can be described thus: % Efficacy in neutrophils at 30 mg/kg of oral dosing in an inhaled allergen-induced cell influx in 6 mice. Type of series: functional. In outline:
as §2

Series [16] relates to Mus musculus. Kind of series: % Efficacy in neutrophils at 3 mg/kg of oral dosing in an inhaled allergen-induced cell influx in 7 mice. Type of series: functional. The method, boiled down:
as §2

The subject of series [17] is Mus musculus. The series can be described thus: Efficacy in lBAL sICAM-1 at 0.3 mg/kg of oral dosing in an inhaled allergen-induced cell influx in 7 mice. Type of series: functional. In outline:
as §2

The subject of series [18] is Mus musculus. The series can be described thus: Efficacy in lBAL sICAM-1 at 30 mg/kg of oral dosing in an inhaled allergen-induced cell influx in 6 mice. The format is functional. The method, boiled down:
as §2

Series [19] has as its system Mus musculus. The series can be described thus: Efficacy in lBAL sICAM-1 at 3 mg/kg of oral dosing in an inhaled allergen-induced cell influx in 7 mice. The format is functional. The method, boiled down:
as §2

For series [20], the system named is Mus musculus. Kind of series: Efficacy in lavage cells at 0.3 mg/kg of oral dosing in an inhaled allergen-induced cell influx in 7 mice. The format is functional. The method, boiled down: as §2
Series [21] concerns Mus musculus. Kind of series: Efficacy in lavage cells at 3 mg/kg of oral dosing in an inhaled allergen-induced cell influx in 7 mice. The format is functional. In outline: as §2
Series [22] concerns Mus musculus. Kind of series: Efficacy in serum sICAM-1 at 0.3 mg/kg of oral dosing in an inhaled allergen-induced cell influx in 7 mice. The format is functional. The method, boiled down: as §2
A short description of series [23]: Solubility in pH 7.4 buffer. Type of series: physicochemical.
Series [24] addresses T1, Intercellular adhesion molecule 1. The series can be described thus: In vitro inhibitory potency compared to IL1-beta induced Intercellular adhesion molecule-1 in human endothelial cells (ELISA assay). The format is cell-based, Endothelial cell. The method, boiled down:
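Primary HUVECs seeded at 5 × 10^4 cells/mL in EBM/2% FBS with EGF, bovine brain extract and gentamicin. Compound added next day for 24 h at 37 °C, then inducer (IL-1β or PMA, level not stated) for 6 h at 37 °C. Whole-cell ELISA used mouse monoclonal anti-ICAM-1 or anti-VCAM-1, HRP donkey anti-mouse IgG and OPD, read at 490 nm. Run in triplicate.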

Converted amounts (≈) assume the structure as drawn. “And” between values parts separate entries of the source, which are not always exact repeats. Equal values may be shown once.

T1 sequence (P05362 whole entry): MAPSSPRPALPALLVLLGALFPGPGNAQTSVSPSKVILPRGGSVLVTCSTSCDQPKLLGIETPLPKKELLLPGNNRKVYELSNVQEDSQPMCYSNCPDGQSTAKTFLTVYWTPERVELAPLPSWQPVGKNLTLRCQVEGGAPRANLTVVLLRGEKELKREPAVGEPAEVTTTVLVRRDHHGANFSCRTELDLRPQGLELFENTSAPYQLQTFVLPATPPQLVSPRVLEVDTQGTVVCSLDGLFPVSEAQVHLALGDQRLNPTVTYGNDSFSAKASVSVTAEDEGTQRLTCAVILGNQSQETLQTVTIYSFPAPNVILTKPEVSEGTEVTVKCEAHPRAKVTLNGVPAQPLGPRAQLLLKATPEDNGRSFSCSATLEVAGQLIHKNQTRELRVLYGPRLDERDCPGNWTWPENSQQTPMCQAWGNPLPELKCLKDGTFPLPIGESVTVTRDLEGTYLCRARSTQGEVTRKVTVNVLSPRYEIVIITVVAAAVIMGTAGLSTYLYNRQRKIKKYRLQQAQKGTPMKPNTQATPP

What is called IC50 is the point on the concentration scale where inhibition reaches its midpoint. For orientation: inhibition means the change of the read-out against control, counted positive when it falls. The low end stands for a response near the control, the high end for a response far below the control. As a reminder, the solubility is the concentration that dissolves in the medium under given conditions. A high value points to much dissolved substance. As to `NC(=O)c1cc2c(Oc3ccc(Br)cc3)cncc2s1`, the IC50 is > 100000 nM in [1]; 3 nM in series [2]; 5 nM in [3]; 6 nM in series [4]; 4 nM against E-selectin [6]; 6 nM at E-selectin [7]. For the same molecule, the IC50 against E-selectin [8] stood at 4 nM; in [24], 3 nM. In series [5], this molecule showed an inhibition of 48%. In addition, the Efficacy in the series with Mus musculus [9] was 18.8 µg/mL and 18.5 µg/mL; in the series on Mus musculus [10], 21.3 µg/mL; in the series with Mus musculus [11], 19%; in the series with Mus musculus [12] it was 8% and 9%; with Mus musculus [13] it was 14%; with Mus musculus [14], 44%. In addition, the Efficacy was 38% and 57% in the series with Mus musculus [15]; 60% in the series with Mus musculus [16]; 2.67 µg/mL with Mus musculus [17]; 1.74 µg/mL and 1.99 µg/mL with Mus musculus [18]; 2.68 µg/mL with Mus musculus [19]; 282 number ul-1 in the series on Mus musculus [20]. Moreover, the Efficacy with Mus musculus [21] was 319 number ul-1; in the series on Mus musculus [22], 20.7 µg/mL. This molecule gave a solubility in series [23] of 0.46 µg/mL (≈ 1.32 µM).
